Bioassay records from PubChem BioAssay.
Efflux pump inh: blocks antifungal efflux pumps in multiplex yeast assay; inhibition, % at 10 µM; S. cerevisiae Candida pump triplex, Nile Red efflux; 330,000 tested, 0.44% active;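 active = plate passing quality check with inhibition over a set limit, or well fluorescence over plate mean plus 4 SD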;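 also: Nile Red retained in pooled yeast measured as flow cytometry median fluorescence; 0% = buffer negative control and 100% = Enniatin B positive control; higher means more Nile Red kept so more efflux inhibition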
FN deposition inh: fibronectin deposition inhibition | inhibition, % at 12.6 µM | 350,000 tested, 0.086% active | AID 743247 | AH1F fibroblasts, Alexa488-fibronectin deposition fluorescence, overnight;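 active = mean inhibition across replicates of 30% or more, regardless of how many single replicates reach that level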;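 also: positive control wells lacked labelled fibronectin entirely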
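Assay system: AH1F fibroblast monolayer, labelled fibronectin deposition. Amount: 10000 cells per well. Also added: labelled fibronectin 24 nM. Compound: single-point pinned compound. Incubation: cell attachment 1 h, compound and FN exposure overnight. Detection: fluorescence after three HBSS washes, excitation 485 nm, emission 525 nm. Read-out: inhibition of fibronectin deposition signal.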
CaV13 ICDI inh: Disruptors of the CACNA1D IQ motif to Ca2+-dependent inactivation inhibitor domain association, primary screening, Förster resonance energy transfer in intact living …. 340,000 tested, 0.098% active. AID 743397. HEK cells, CFP/YFP FRET ICDI-IQ, plate reader, 10 min; percent FRET-ratio fall versus neutral wells. inhibition, % at 12.3 µM;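 active = mean replicate inhibition of at least 30% and at least 1% of replicates passing that level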;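 also: 0% = median of the neutral control wells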
SR-BI DiI-HDL act: SR-BI HDL lipid transfer activation; CHO ldlA[mSR-BI] cells, DiI-HDL uptake fluorescence, 3 h; 100 = double the neutral-control signal; 320,000 tested, 0.096% active; activation, % at 12.5 µM; AID 504775;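 active = mean replicate activation of at least 60% and every replicate at or above 60%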;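 also: 0% = median plate neutral-control signal and 100% = twice that signal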
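system = CHO ldlA[mSR-BI] cells, LDL receptor-null, SR-BI overexpressing | medium = Ham's F12 with 0.5% BSA, HEPES 25 mM, pH 7.4 | probe or stimulus = DiI-HDL 10 µg/mL | compound dosing = single-point compound dose | incubation = compound exposure 3 h, 37 °C | technique = DiI fluorescence, bottom read | read-out = cell-associated DiI fluorescence as measure of HDL uptake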
SR-BI DiI inh: blocks mouse SR-BI lipid uptake from DiI-HDL. ldlA[mSR-BI] CHO cells, DiI-HDL uptake fluorescence, 3 h. AID 488896. 320,000 tested, 0.96% active. inhibition, % at 12.5 µM;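 active = mean replicate inhibition of at least 70% and a set share of replicates each scoring 70 or more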;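 also: 0% = median of neutral control wells and 100% = median of positive control wells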
Target sequence (Q61009 whole entry, looked up): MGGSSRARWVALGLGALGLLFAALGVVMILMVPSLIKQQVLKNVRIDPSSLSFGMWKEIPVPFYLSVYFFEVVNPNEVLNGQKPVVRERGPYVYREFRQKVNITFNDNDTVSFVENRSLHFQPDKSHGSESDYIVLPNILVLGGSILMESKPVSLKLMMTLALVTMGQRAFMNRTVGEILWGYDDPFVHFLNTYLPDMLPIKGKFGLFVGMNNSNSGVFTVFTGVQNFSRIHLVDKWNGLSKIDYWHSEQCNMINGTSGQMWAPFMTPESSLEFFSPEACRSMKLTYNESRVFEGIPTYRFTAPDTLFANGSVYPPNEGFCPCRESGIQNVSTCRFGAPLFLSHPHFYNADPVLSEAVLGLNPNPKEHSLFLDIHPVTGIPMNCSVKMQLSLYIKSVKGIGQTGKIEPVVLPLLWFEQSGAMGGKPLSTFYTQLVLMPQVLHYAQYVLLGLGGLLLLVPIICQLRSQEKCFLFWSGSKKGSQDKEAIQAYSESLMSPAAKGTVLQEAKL
Numbers without * were called inactive; . = no result shown. In the library only some 1.2% were active in any assay of this set; here they are far more common.

SMILES	Efflux pump inh	FN deposition inh	CaV13 ICDI inh	SR-BI DiI-HDL act	SR-BI DiI inh
CNC1=C(N(C(C)=O)c2ccc(Br)cc2)C(=O)c2ccccc2C1=O	0	19	-5	0	0
COc1ccc(-n2c(SCC(=O)N3CCCCC3C)nnc2-c2cccnc2)cc1 (configuration not stated)	0	12	-5	117*	-117
C#CCOCCOCCOCCNc1nc(N2CCN(C(=O)CCCCCCCCCCNC(=O)[C@H]([C@@H](C)CC)n3cc(CCCCN=C(N)N)nn3)CC2)nc(N2CCN(C(=O)CCCCCCCCCCNC(=O)[C@H](CCCCN)n3cc(C[C@@H](C)CC)nn3)CC2)n1	85*	.	.	.	.
COCCCNC(=O)Cn1c(=O)n(Cc2ccc(C(=O)NCCc3ccc(OC)c(OC)c3)cc2)c(=O)c2ccccc21	0	0	-14	-88	88*
CO[C@H]1CN(C)C(=O)c2ccc(NC(=O)Cc3ccccc3)cc2OC[C@H](C)NC[C@@H]1C	.	-6	.	.	.
COc1cccc(C(=O)Nc2ccc3c(c2)OC[C@@H](C)N(C(=O)C2CC2)C[C@@H](C)[C@H](OC)CN(C)C3=O)c1	.	-11	.	.	.
CC1=NN(C(=O)c2ccc(C)cc2)C(O)(C(F)(F)OC(F)(F)F)C1 (configuration not stated)	0	4	-3	-89	89*
CCCCCCSc1ccc([C@@H]2[C@H]3C(=O)N(C)C(=O)[C@H]3[C@]3(C(=O)OC)CCCCN23)cc1OC	0	31*	-9	-28	28
Cc1ccc(O)c(N=CC2=C(O)c3ccccc3C2=O)c1	0	0	-6	-118	118*
CCC(C)NC(=O)c1cc2c(=O)n(CC)c3ccccc3c2s1 (configuration not stated)	0	9	-19	-74	74*
Cc1c(C(=O)Nc2c(F)cccc2F)sc2ncn(CC(=O)N3CCCCC3)c(=O)c12	0	-2	-7	-12	12
CC1(C)CC2(CC(c3ccccc3)c3ccc(O)cc3O2)NC(=S)N1 (configuration not stated)	0	-2	-1	-72	72*
CO[C@H]1CN(C)C(=O)c2cc(NC(=O)C3CCCC3)ccc2OC[C@@H](C)N(C(C)=O)C[C@@H]1C	.	8	.	.	.
COc1ccc(CCNC(=O)CSc2cn(Cc3ccccc3)c3ccccc23)cc1OC	0	9	-6	-14	14
Nc1ncnc2c1ncn2[C@@H]1O[C@H](CNS(=O)(=O)c2cc(S(=O)(=O)c3ccccc3)cs2)[C@@H](O)[C@H]1O	0	2	-7	130*	-131
C[C@@H]1CCCCO[C@@H](CN(C)CC2CCCCC2)[C@@H](C)CN([C@@H](C)CO)C(=O)c2cc(NC(=O)NC3CCCCC3)ccc2O1	.	6	.	.	.
O=C(C[C@@H]1C=C[C@H](NS(=O)(=O)c2ccc(F)cc2)[C@H](CO)O1)N1CCC(Cc2ccccc2)CC1	.	9	.	.	.
O=C(Cc1cccc(NC(=O)C2CCCN(C(=O)C3CC3)C2)c1)Nc1ccc(C(=O)N2CCCCC2)cc1 (configuration not stated)	.	-1	-10	-75	75*
O=C(Nc1cc2c3c(c1)CC(=O)N3CCC2)c1ccc(Cl)cc1	0	-3	-7	-79	79*
C[C@H](CO)N1C[C@H](C)[C@H](CN(C)C(=O)Cc2cccnc2)Oc2ncc(/C=C/c3ccccc3)cc2C1=O	.	1	.	.	.
C/C(=N\NC(N)=S)c1ccc2c(c1)OCCO2	0	4	-1	-76	76*
COc1ccc(/C(C)=N/Nc2ncc(Cl)cc2Cl)c(O)c1	0	-2	-5	-106	106*
C[C@H]1CN([C@@H](C)CO)C(=O)c2c(c3ccccc3n2C)-c2ccccc2CO[C@@H]1CN(C)Cc1ccc(-c2ccccc2)cc1	.	3	.	.	.
O=C(CCCc1ccccc1)Nc1ccnn1C1CCN(Cc2ccccn2)CC1	0	-2	-5	.	43
COc1cc(C(=O)OCC(=O)NC2CCCC2)cc(NC(=O)c2ccco2)c1OC	0	2	-5	-19	19
